This is an account of results in ChEMBL document CHEMBL1129978, “Effect of structural modification of enol-carboxamide-type nonsteroidal antiinflammatory drugs on COX-2/COX-1 selectivity” (J Med Chem, 1997).

Each structure is given as a SMILES string.

For experiment [1], the target named is T1, Prostaglandin G/H synthase 1 (Homo sapiens, UniProt P23219). Kind of experiment: Inhibition of human Prostaglandin G/H synthase 1 at 10 ug/mL expressed as mean percent inhibition of control PGE-2 production. In short, it runs like this:
(§1)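 Human COX-1 and COX-2 genes expressed in a baculovirus system; microsomes prepared from High Five insect cells and used as the enzyme source. Activity read as PGE2 production. Each dose run in duplicate wells within each experiment, and values given as mean percent inhibition of control PGE2.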

Experiment [2] deals with T1, Prostaglandin G/H synthase 1. In words: Inhibition of human Prostaglandin G/H synthase 1 at 0.1 ug/mL expressed as mean percent inhibition of control PGE-2 production. In short, it runs like this: as §1
Experiment [3] has the same target. Kind of experiment: Inhibition of human Prostaglandin G/H synthase 1 at 1 ug/mL expressed as mean percent inhibition of control PGE-2 production. In short, it runs like this: as §1

T1 sequence (P23219 whole entry): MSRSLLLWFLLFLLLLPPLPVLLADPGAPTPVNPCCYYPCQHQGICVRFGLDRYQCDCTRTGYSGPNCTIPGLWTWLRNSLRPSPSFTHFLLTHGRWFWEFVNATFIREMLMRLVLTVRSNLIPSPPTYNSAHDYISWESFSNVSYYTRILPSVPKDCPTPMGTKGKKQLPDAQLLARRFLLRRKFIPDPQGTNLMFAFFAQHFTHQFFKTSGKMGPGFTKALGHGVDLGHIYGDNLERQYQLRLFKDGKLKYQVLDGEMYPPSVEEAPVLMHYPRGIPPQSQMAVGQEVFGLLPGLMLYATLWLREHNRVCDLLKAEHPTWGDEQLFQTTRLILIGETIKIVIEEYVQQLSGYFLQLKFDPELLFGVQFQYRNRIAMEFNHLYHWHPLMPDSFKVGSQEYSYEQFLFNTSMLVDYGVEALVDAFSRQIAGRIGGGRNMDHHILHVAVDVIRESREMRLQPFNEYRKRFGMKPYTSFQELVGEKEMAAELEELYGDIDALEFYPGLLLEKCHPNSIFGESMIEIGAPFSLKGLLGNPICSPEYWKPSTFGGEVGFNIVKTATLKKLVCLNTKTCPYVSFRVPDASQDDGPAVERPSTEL

One may read the inhibition as the drop in the measured response relative to a control, in per cent. Regarding `O=C(Nc1cccc(Cl)c1)C1=C(O)c2ccccc2SC1`, the values for the inhibition in experiment [1], in experiment [2] and in experiment [3] were 83%, 19% and 75%, respectively.

`Cc1cnc(NC(=O)C2=C(O)c3cc(Cl)ccc3SC2C)s1` (centres undefined): the values for the inhibition in experiment [1], in experiment [2] and in experiment [3] were 30%, 12% and 20%, respectively.

With `Cc1cnc(NC(=O)C2=C(O)N(C)S(=O)(=O)c3ccc(Cl)cc32)s1`, the inhibition in experiment [1] was 95%; in experiment [2], 23%; in experiment [3], 44%.

Take `CN1C(C(=O)Nc2nc(C(F)(F)F)cs2)=C(O)c2ccccc2S1(=O)=O`: the inhibition in experiment [1] worked out at 72%; in experiment [2], 8%; in experiment [3], 19%.

Regarding `CN1C(C(=O)Nc2ccc(Cl)cc2)=C(O)c2ccc3ccccc3c2S1(=O)=O`, the inhibition in experiment [1] is 38%; in experiment [2], 15%; in experiment [3], 34%.

For the compound `COc1ccc2c(c1)S(=O)(=O)N(C)C(C(=O)Nc1ncc(C)s1)=C2O`, the inhibition in experiment [1] was determined as 50%; in experiment [2], 6%; in experiment [3], 16%.

Turning to `Cc1cc2c(s1)C(C(=O)Nc1ccccn1)=C(O)N(C)S2(=O)=O`, the inhibition came to 82% in experiment [1], 15% in experiment [2] and 53% in experiment [3].

Turning to `Cc1cnc(NC(=O)C2=C(O)c3ccc4ccccc4c3S(=O)(=O)N2C)s1`, the inhibition in experiment [1] was 100%; in experiment [2], 80%; in experiment [3], 100%.

In the case of `Cc1ccc2c(c1)/C(=C(\O)Nc1ncc(C)s1)C(=O)N(C)C2=O`, the values for the inhibition in experiment [1], in experiment [2] and in experiment [3] were 51%, 30% and 52%, respectively.

As to `Cc1cnc(NC(=O)C2=C(O)c3sc(C)cc3S(=O)(=O)N2C)s1`, the inhibition turned out to be 93% in experiment [1], 31% in experiment [2] and 68% in experiment [3].

For `CN1C(O)=C(C(=O)Nc2ccccc2)c2c(ccc3ccccc23)S1(=O)=O`, the inhibition came to 72% in experiment [1], 18% in experiment [2] and 54% in experiment [3].

With `O=C(Nc1cccc(Cl)c1)C1=C(O)c2ccccc2[S+]([O-])C1` (centres undefined), the inhibition is 38% in experiment [1], -2% in experiment [2] and -2% in experiment [3].

With `CN1C(O)=C(C(=O)Nc2ccc(Cl)cc2Cl)c2cc(F)ccc2S1(=O)=O`, the inhibition stood at 100% in experiment [1], 40% in experiment [2] and 94% in experiment [3].

Turning to `Cc1cnc(NC(=O)C2=C(O)c3ccc(F)cc3S(=O)(=O)N2C)s1`, the inhibition was 82% in experiment [1], -4% in experiment [2] and 36% in experiment [3].

On to `COc1ccc2c(c1)C(O)=C(C(=O)Nc1ccccc1)N(C)S2(=O)=O`, for which the inhibition is -3% in experiment [1], -6% in experiment [2] and -5% in experiment [3].

With `Cc1ccc2c(c1)S(=O)(=O)N(C)C(C(=O)Nc1ncc(C)s1)=C2O`, the figures for the inhibition in experiment [1], in experiment [2] and in experiment [3] were 69%, 8% and 31%, respectively.

Turning to `CC1Sc2ccc(Cl)cc2C(O)=C1C(=O)Nc1cccc(Cl)c1` (centres undefined), the inhibition amounted to 12% in experiment [1], 15% in experiment [2] and 10% in experiment [3].

Regarding `CN1C(C(=O)Nc2ccccn2)=C(O)c2cc(Cl)ccc2S1(=O)=O`, the inhibition is 43% in experiment [1], 3% in experiment [2] and 14% in experiment [3].

Take `CN1C(C(=O)Nc2ccccc2)=C(O)c2ccc3ccccc3c2S1(=O)=O`: the results for the inhibition in experiment [1], in experiment [2] and in experiment [3] were 88%, 4% and 64%, respectively.

On to `CN1C(C(=O)Nc2ccccn2)=C(O)c2sc3cc(Cl)ccc3c2S1(=O)=O`, for which the inhibition in experiment [1] worked out at 93%; in experiment [2], 69%; in experiment [3], 100%.

For the compound `O=C(Nc1cccc(Cl)c1)C1=C(O)c2cc(Cl)ccc2[S+]([O-])C1` (centres undefined), the inhibition in experiment [1] turned out to be 76%; in experiment [2] it was 0%; in experiment [3] it was 17%.

With `CN1C(O)=C(C(=O)Nc2ccc(Cl)cc2Cl)c2c(ccc(Cl)c2Cl)S1(=O)=O`, the figures for the inhibition in experiment [1], in experiment [2] and in experiment [3] were 98%, 19% and 55%, respectively.

Regarding `Cn1c(C(=O)Nc2nccs2)c(O)c2ccccc2c1=O`, the inhibition was found to be 37% in experiment [1], 2% in experiment [2] and 11% in experiment [3].

With `CCn1c2c(c3ccccc31)S(=O)(=O)N(C)C(C(=O)Nc1ccccc1)=C2O`, the inhibition in experiment [1] was 5%; in experiment [2], -9%; in experiment [3], 0%.

As to `CN1C(O)=C(C(=O)Nc2ccccn2)c2ccccc2S1(=O)=O`, the inhibition in experiment [1] was found to be 53%; in experiment [2], 10%; in experiment [3], 17%.

As to `CCc1cnc(NC(=O)C2=C(O)c3ccccc3S(=O)(=O)N2C)s1`, the figures for the inhibition in experiment [1], in experiment [2] and in experiment [3] were 30%, -4% and 23%, respectively.

`CN1C(O)=C(C(=O)Nc2ccc(Br)cc2)c2ccc(Cl)cc2S1(=O)=O`: the inhibition in experiment [1] stood at 100%; in experiment [2], 27%; in experiment [3] it was 89%.

Take `Cc1cnc(NC(=O)C2=C(O)c3cc(F)ccc3S(=O)(=O)N2C)s1`: the inhibition in experiment [1] stood at 56%; in experiment [2] it was 2%; in experiment [3], 21%.

On to `O=C(Nc1ccc(Cl)cc1Cl)C1=C(O)N(Cc2ccccc2)S(=O)(=O)c2ccc(F)cc21`, for which the inhibition came out at 98% in experiment [1], 3% in experiment [2] and 39% in experiment [3].

On to `CN1C(O)=C(C(=O)Nc2ccc(Cl)cc2)c2cc3ccccc3cc2S1(=O)=O`, for which the inhibition in experiment [1] was 100%; in experiment [2], 57%; in experiment [3], 100%.

In the case of `Cc1cnc(NC(=O)C2=C(O)c3cc(Cl)ccc3SC2)s1`, the inhibition in experiment [1] is 18%; in experiment [2], 11%; in experiment [3] it was 21%.

As for `CN1C(C(=O)Nc2ccccn2)=C(O)c2ccc3ccccc3c2S1(=O)=O`, the inhibition in experiment [1] amounted to 100%; in experiment [2], 29%; in experiment [3], 78%.

Turning to `COc1ccc2c(c1)c1c(n2C)C(O)=C(C(=O)Nc2nccs2)N(C)S1(=O)=O`, the inhibition in experiment [1] came to 86%; in experiment [2], 3%; in experiment [3], 33%.

Take `Cc1cc2c(s1)S(=O)(=O)N(C)C(C(=O)Nc1ccccc1F)=C2O`: the inhibition in experiment [1] amounted to 100%; in experiment [2] it was 78%; in experiment [3] it was 96%.

Regarding `Cc1ccc2c(c1)C(O)=C(C(=O)Nc1ccc(Cl)cc1)N(C)S2(=O)=O`, the results for the inhibition in experiment [1], in experiment [2] and in experiment [3] were 21%, 0% and -1%, respectively.

As for `CN1C(C(=O)Nc2ncc(-c3ccccc3)s2)=C(O)c2ccccc2S1(=O)=O`, the inhibition was 97% in experiment [1], 6% in experiment [2] and 55% in experiment [3].

Take `Cc1cnc(NC(=O)C2=C(O)c3ccccc3SC2)s1`: the figures for the inhibition in experiment [1], in experiment [2] and in experiment [3] were 35%, 16% and 29%, respectively.

For `Cc1cnc(NC(=O)C2=C(O)c3cc(C)sc3S(=O)(=O)N2C)s1`, the inhibition came to 14% in experiment [1], 9% in experiment [2] and 6% in experiment [3].

For the compound `CN1C(O)=C(C(=O)Nc2ccccc2Cl)c2cc(F)ccc2S1(=O)=O`, the inhibition in experiment [1] is 100%; in experiment [2] it was 32%; in experiment [3] it was 96%.

For `Cc1nnc(NC(=O)C2=C(O)c3ccccc3S(=O)(=O)N2C)s1`, the inhibition in experiment [1] was 2%; in experiment [2] it was 0%; in experiment [3], 18%.

As for `Cc1cc(NC(=O)C2=C(O)c3ccccc3S(=O)(=O)N2C)no1`, the inhibition was 10% in experiment [1], -2% in experiment [2] and 7% in experiment [3].

As for `CN1C(C(=O)Nc2nccs2)=C(O)c2sc3cc(Cl)ccc3c2S1(=O)=O`, the figures for the inhibition in experiment [1], in experiment [2] and in experiment [3] were 100%, 99% and 100%, respectively.

For the compound `Cc1cnc(NC(=O)C2=C(O)c3c(c4ccccc4n3C)S(=O)(=O)N2C)s1`, the inhibition in experiment [1] is 97%; in experiment [2], 1%; in experiment [3], 32%.

As to `Cc1cnc(NC(=O)C2=C(O)c3ccc(Cl)cc3S(=O)(=O)N2C)s1`, the results for the inhibition in experiment [1], in experiment [2] and in experiment [3] were 85%, -9% and 36%, respectively.

In the case of `CCN1C(C(=O)Nc2ncc(C)s2)=C(O)c2ccccc2S1(=O)=O`, the inhibition in experiment [1] was 27%; in experiment [2], -2%; in experiment [3], -6%.

Take `CN1C(C(=O)Nc2ccccc2)=C(O)c2ccccc2S1(=O)=O`: the inhibition was 26% in experiment [1], -8% in experiment [2] and 16% in experiment [3].

In the case of `CN1C(O)=C(C(=O)Nc2ccc(Br)cc2)c2cc(Cl)ccc2S1(=O)=O`, the inhibition in experiment [1] was 97%; in experiment [2] it was 33%; in experiment [3] it was 97%.

As for `CN1C(C(=O)Nc2nc3ccccc3s2)=C(O)c2ccccc2S1(=O)=O`, the inhibition was 95% in experiment [1], 13% in experiment [2] and 49% in experiment [3].
